ARFGAP1 inhibitor = inhibitors of rat ARFGAP1 GAP activity, primary screen, biochemical, fluorescence polarization, GDP tracer; ADP-ribosylation factor GTPase-activating protein 1 (Rattus norvegicus), Q62848; Arfgap1-stimulated ARF1 GTP hydrolysis, GDP FP detection; inhibition, % at 16.5 µM; 0.26% of 360,000 active; AID 651572, 2012;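 active means inhibition above a per-plate limit, mean inhibition of low control wells plus 3 SD, cut at about 25% in these data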;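 further: 0% = DMSO wells with enzyme and 100% = wells lacking Arfgap1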
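System: truncated rat Arfgap1 GAP domain / Benchmarks: high control wells lacking Arfgap1, low control full reaction with DMSO / Times: compound-enzyme preincubation 20 min, reaction 120 min, detection 60 min, 25 °C / Repeats: one replicate per compound / Also added: human ARF1(Δ1-17)-GTP substrate / Measured by: Tracer-displacement fluorescence polarization with EDTA stop, 620/688 nm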
HCV core dimer = inhibitors of HCV core protein dimerization, primary screen, biochemical, TR-FRET, high-throughput. TR-FRET GST/Flag-core106 dimerization, 1536-well. inhibition, % at 5 µM. 0.33% of 300,000 active;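 active means inhibition above the mean of all tested compounds plus 3 SD, set per screening campaign, cut at about 45% in these data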
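Assay system: GST-tagged and Flag-tagged HCV core protein residues 1-106 / Times: compound-protein-antibody incubation 4 h at 22.5 °C / Signal: time-resolved FRET, ex 340 nm, em 617 and 671 nm / Evaluation: % inhibition based on acceptor/donor emission ratio / Benchmarks: wells lacking GST-core106 and wells with excess unlabelled core106 / Repeats: singlicate, one well per compound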
Fh CTSL1 inh = Fasciola hepatica cathepsin L1 inhibitors, primary screen, counter-screen for PFM18AAP inhibitor project, biochemical, QFRET, fluorogenic peptide substrate | recombinant F. hepatica cathepsin L1, Z-Leu-Arg-MCA fluorescence | inhibition, % at 5.96 µM | 0.49% of 300,000 active;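 active means inhibition above the mean of all tested compounds plus 3 SD, set per screening campaign, cut at about 17% in these data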;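 further: 0% = plate median of test compound wells and 100% = 1 µM Z-Phe-Ala-diazomethylketone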
GC-A act = GC-A stimulated cGMP production enhancers – HEK293 GC-A cells, cGMP TR-FRET, EC30 ANP, primary screen. Atrial natriuretic peptide receptor 1 (Homo sapiens), P16066. 0% at EC30 ANP, 100% saturating ANP. activation, % at 10 µM. 0.14% of 370,000 active. AID 1671463, 2021; in the data active means activation above about 40%
ASAP1 GAP inh = inhibitors of human ASAP1 ArfGAP activity, primary screen, biochemical, fluorescence polarization | Arf-GAP with SH3 domain, ANK repeat and PH domain-containing protein 1 (Homo sapiens), … | ASAP1-stimulated ARF1 GTP hydrolysis, GDP FP detection | inhibition, % at 16.5 µM | 0.19% of 360,000 active; in the data active means inhibition above about 25%;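 further: 0% = vehicle with enzyme and substrate and 100% = no enzyme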
GC-B act = human GC-B receptor activators, primary screen, HEK293 GC-B cells, cGMP TR-FRET, EC30 CNP | Atrial natriuretic peptide receptor 2 (Homo sapiens), P20594 | 0% at EC30 CNP, 100% saturating CNP | activation, % at 10 µM | 0.11% of 370,000 active;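 active means activation at 10 µM reaching about 35% in either raw or pattern-adjusted values, limit read from the data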
* marks the source's active call; other numbers are inactive results; . = no result given. Hits are enriched below; roughly 1.2% of the tested compounds scored in any of these assays.

SMILES	ARFGAP1 inhibitor	HCV core dimer	Fh CTSL1 inh	GC-A act	ASAP1 GAP inh	GC-B act
COc1ccc(-n2c(SCC(=O)Nc3ccccc3)nnc2-c2ccc(NS(=O)(=O)c3ccc(C)cc3)cc2)cc1	8	52*	2	-1	1	-2
CC(C)C(=O)Nc1ccc(O)c(-c2csc(N)n2)c1	2	0	1	-5	10	-2
COC1=C(N)C(=O)c2nc(C)ccc2C1=O	21	.	.	0	18	0
Cc1ccn2c(=O)nc(SCC(=O)N3CCCCC3)nc2c1	13	2	-2	0	1	-1
CCCN(CCC)c1nc(-c2ccccn2)nc2ccccc12	6	.	.	1	-16	1
C=CCOC(=O)C1=C(C)NC(SCC(=O)Nc2nccs2)=C(C#N)C1c1cccs1 (stereo not given)	11	49*	0	-6	-1	-10
CCN(CC)CCN(C(=O)CCS(=O)(=O)c1ccccc1)c1nc2c(C)cc(C)cc2s1	13	-2	40*	-5	2	-7
COc1ccc(OC)c(NC(=S)N2CCCC2)c1	0	.	.	0	-1	5
O=C(OCCCOC(=O)c1ccc([N+](=O)[O-])o1)c1ccc([N+](=O)[O-])o1	-15	-2	23*	-1	0	1
CC(=O)NCc1ccc(C(=O)COC(=O)COc2ccc(Cl)c(C)c2)s1	-6	.	.	6	5	-4
CN(c1ccccc1)c1ccc(/C=C(\CCC(=O)O)c2nc3ccccc3s2)cc1[N+](=O)[O-]	-29	60*	6	-4	2	-2
COc1cccc(-c2nn3c(-c4ccco4)nnc3s2)c1	9	14	9	2	7	-1
CCOC(=O)c1sc(NC(=S)NC(=O)CC(C)C)cc1C	7	71*	3	3	9	-2
COc1ccc(NC(=O)COC(=O)C(CC(C)C)N2C(=O)C3CC=CCC3C2=O)cc1Cl (stereo not given)	-8	0	52*	-1	-3	1
N=c1c(C(=O)NCc2ccco2)cc2c(=O)n3ccccc3nc2n1CCc1ccccc1	7	52*	2	7	3	-2
Nn1c(SCC(=O)Nc2ccc(F)cc2)nnc1-c1ccccn1	17	2	0	5	-1	8
Cc1cccc(S(=O)(=O)NNC(=O)c2cc(-c3ccc(F)cc3)nc3ccccc23)c1	-8	7	-1	-7	8	-4
COC(=O)c1[nH]c2c(c1C(=O)OC)CCc1ccccc1-2	-1	2	-3	15	9	10
COc1ccc(NC(=O)N(C)C[C@H]2OCc3cn(nn3)CCCC(=O)N([C@H](C)CO)C[C@@H]2C)cc1	1	.	.	0	-7	0
COc1cccc(/C=C2\SC(=O)N(CCC(=O)NNC(=O)c3cccc(Cl)c3)C2=O)c1	4	5	-2	-5	2	5
COc1ccc(CCNC(=O)C2CCC(CNS(=O)(=O)c3ccccc3)CC2)cc1OC (stereo not given)	.	-2	1	.	.	.
CCOC(=O)/C=c1\s/c(=C\c2ccc(C)cc2)c(=O)n1CC(=O)NCc1ccco1	-1	11	0	3	2	4
CCOC(=O)N1CCN(CCC(=O)c2ccc(OC)cc2)CC1	0	1	2	4	10	-5
Cc1ccc2nc3sc(C(=O)NCc4ccco4)c(N)c3cc2c1	23	53*	1	20	13	-8
OCCN1C2=NCCCN2c2ccccc21	-8	-17	1	-3	2	1
CCN(c1ccccc1)c1nc(C#N)nc(N(CC)c2ccccc2)n1	7	6	30*	16	-8	-3
